Assay outcomes (PubChem BioAssay)
CAL PDZ FP-1: inhibitors of human CAL PDZ peptide binding; Q9HD26; purified CAL PDZ, TMR-peptide fluorescence polarization, 1 h; inhibition, % at 24.9 µM; hit rate 0.92% among 300,000; AID 602252;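 active means mean inhibition of at least 30% with at least half of replicates also reaching 30%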;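 further: 0% = DMSO neutral control and 100% = excess unlabeled competitor peptide PRC23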
SR-BI DiI-HDL act: activators of SR-BI mediated HDL lipid uptake; CHO ldlA[mSR-BI] cells, DiI-HDL uptake fluorescence, 3 h; 100 = double the neutral-control signal; activation, % at 12.5 µM; hit rate 0.096% among 320,000;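 active means mean replicate activation of at least 60% and every replicate at or above 60%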;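 further: 0% = median plate neutral-control signal and 100% = twice that signal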
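Material – SR-BI-overexpressing, LDLR-lacking CHO cells · Medium – BSA-supplemented, HEPES-buffered Ham's F12, pH 7.4 · Doses – single concentration · Times – compound with DiI-HDL co-incubation, 3 h at 37 °C · Measured by – bottom-read fluorescence, 550/595 nm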
SR-BI DiI inh: mouse SR-BI HDL lipid transfer inhibition. Q61009. hit rate 0.96% among 320,000. inhibition, % at 12.5 µM. ldlA[mSR-BI] CHO cells, DiI-HDL uptake fluorescence, 3 h;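 active means mean replicate inhibition of at least 70% and a set share of replicates each scoring 70 or more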;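 further: 0% = median of neutral control wells and 100% = median of positive control wells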
Target sequence (Q61009 whole entry, looked up): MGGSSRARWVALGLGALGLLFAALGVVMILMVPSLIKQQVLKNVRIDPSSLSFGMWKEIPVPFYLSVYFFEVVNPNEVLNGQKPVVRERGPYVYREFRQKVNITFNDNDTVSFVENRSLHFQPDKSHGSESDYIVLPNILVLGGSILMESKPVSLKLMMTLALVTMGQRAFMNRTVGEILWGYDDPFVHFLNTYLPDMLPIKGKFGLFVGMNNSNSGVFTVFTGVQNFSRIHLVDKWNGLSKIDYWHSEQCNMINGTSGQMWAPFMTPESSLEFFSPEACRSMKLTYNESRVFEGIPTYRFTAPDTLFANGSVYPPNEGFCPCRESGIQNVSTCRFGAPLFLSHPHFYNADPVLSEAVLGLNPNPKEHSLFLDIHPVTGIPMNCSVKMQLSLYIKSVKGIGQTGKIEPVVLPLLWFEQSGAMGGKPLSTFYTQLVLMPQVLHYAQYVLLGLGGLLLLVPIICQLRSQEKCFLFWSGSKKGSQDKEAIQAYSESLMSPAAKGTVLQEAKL
miR-122 sensor: blocks miR-122 activity in Huh7 sensor cells; Huh7 miR-122 Renilla luciferase sensor, 48 h; neutral wells = 0, positive control = 100; hit rate 0.3% among 340,000; activation (reporter increase), % at 12.5 µM; AID 602342;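 active means mean replicate activation score at least 90 and every replicate individually at or above 90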;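 further: higher luciferase means less miR-122 activity so hits act as miR-122 inhibitors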
CAL PDZ FP-2: blocks peptide binding to human CAL PDZ domain. Q9HD26. purified CAL PDZ, TMR-peptide fluorescence polarization, 1 h. inhibition, % at 20 µM. hit rate 0.02% among 330,000;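 active means highest replicate inhibition of at least 40%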;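 further: plate controls were DMSO neutral control wells for no effect and unlabeled competitor peptide control wells for full effect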
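Material: tagged CAL PDZ domain; buffer or medium: 25 mM sodium phosphate pH 7.4, 150 mM NaCl, TCEP, IgG, Thesit; compound dosing: single point, 20 µM; schedule: 1 h incubation at room temperature before polarization reading; measured by: FP readout, S and P plane fluorescence; read-out basis: percent inhibition from loss of millipolarization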
ARNT-TACC3 inh: disrupts binding between human ARNT and TACC3; Q9Y6A5; AlphaScreen His-ARNT PAS-B/GST-TACC3 binding, luminescence; TACC3 fragment carries E629A point mutation; inhibition, % at 9.99 µM; hit rate 0.66% among 390,000; AID 623870;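 active means mean inhibition of replicates at least 50% and at least half of replicates each reaching 50%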;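 further: 0% = complete ARNT plus TACC3 wells and 100% = ARNT alone without TACC3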
* marks the source's active call; other numbers are inactive results; / = not tested or not shown; [ ] = another dose, or the depositor's remark. An excerpt weighted towards active compounds, which were near 2.1% of everything screened.

SMILES | CAL PDZ FP-1 | SR-BI DiI-HDL act | SR-BI DiI inh | miR-122 sensor | CAL PDZ FP-2 | ARNT-TACC3 inh
CCC(=O)NC(c1cccs1)c1cc(Cl)c2cccnc2c1O (stereo not drawn) | 17 | 11 | -11 | / | 0 | 4
O=C(O)CC(NCc1ccco1)C(=O)OCCc1ccccc1 (stereo not drawn) | -2 | 13 | -13 | -3 | 0 | 1
O=C(CSc1nc2ccc(N3CCOCC3)cc2c(=O)n1CCc1ccccc1)NCC1CCCO1 (stereo not drawn) | 68* | 9 | -9 | / | -3 | -1
Cc1nnc2sc(-c3ccc(NC(=O)CSc4ccc(Cl)cc4)cc3)nn12 | -3 | -33 | 33 | 11 | -1 | -2
COc1ccc(-c2[nH]c(-c3ccc(C)cc3)nc2SCC(=O)Nc2nccs2)cc1 | -6 | -69 | 69 | / | -1 | 0
COc1ccc(CCN(C)C(=O)C2CCN(Cc3cccc(OC)c3OC)CC2)cc1OC | 37* | 13 | -13 | 3 | 4 | -4
O=C(Nc1ccc(Cl)c(S(=O)(=O)N2CCCC2)c1)c1nn(CCO)c(=O)c2ccccc12 | 39* | -36 | 36 | -4 | -3 | 8
CCc1ccc2nc(Nc3nc(COC)cc(=O)[nH]3)nc(C)c2c1 | 5 | -22 | 22 | / | -3 | 1
COc1ccc(C)cc1NS(=O)(=O)c1cc(C)ccc1C | -1 | -26 | 26 | 87 | 0 | -7
COc1ccc(C2=Nn3c(nnc3-c3ccccc3OC)SC2)cc1OC1CCOC1 (stereo not drawn) | 0 | -2 | -4 | 131* | 0 | 47*
C/C(=N\NC(=O)c1ccc(N2CCCC2=O)cc1)c1ccc(O)cc1O | / | / | 27 | / | 0 | -2
CNC[C@@H]1OCCCC[C@@H](C)Oc2ccc(NS(=O)(=O)c3c(C)noc3C)cc2C(=O)N([C@@H](C)CO)C[C@H]1C | / | / | / | 0[16.7 µM] | / | -19
Cc1nn(C)cc1NC(=O)C[C@@H]1CC[C@H]2[C@@H](COc3ccc(NC(=O)C4CCC4)cc3C(=O)N2C)O1 | / | / | / | 0[16.7 µM] | / | /
CNc1sc(C(=O)c2ccc(F)cc2)c(N)c1-c1nc2ccccc2s1 | -2 | -90 | 90* | 0 | 0 | 2
CCOC(=O)C1CCN(C(=O)CCS(=O)(=O)c2ccc3c(c2)CCN3C(C)=O)CC1 | -4 | -7 | 7 | / | -1 | -3
O=C(Nc1nnc(-c2ccccc2Cl)o1)c1cccnc1 | / | 27 | -27 | 10 | -3 | 54*
Cc1ccccc1C(=O)c1cccn1CC(=O)NCc1ccccc1Cl | / | -4 | 4 | 1 | 0 | 14
Cc1cc(C(=O)Nc2cccc3c2O[C@H](CN(C)Cc2ccc(C(F)(F)F)cc2)[C@H](C)CN([C@@H](C)CO)C3=O)n(C)n1 | / | / | / | -4[16.7 µM] | / | 1
COC(=O)/C=C/COc1ccccc1[N+](=O)[O-] | 35* | 3 | -3 | / | 1 | -5
COc1ccc(OC)c(Nc2cc3ccccc3c(=O)[nH]2)c1 | -4 | -3 | 3 | 8 | -1 | 38*
Cc1ccc(S(=O)(=O)N/N=C/c2ccc(OCC(=O)Nc3ccccc3Cl)cc2)cc1 | / | 13 | -13 | 219* | -1 | 1
COC(=O)CNc1c(-c2ccccn2)nc2ccc(Br)cn12 | 8 | 22 | -22 | -14 | -1 | 62*
O=c1nc(N/N=C/c2ccccn2)cn[nH]1 | 1 | 11 | -11 | / | -1 | 64*
Cc1nnc(NC(=O)c2ccc3ccccc3c2)o1 | -4 | -5 | 5 | 4 | 0 | 52*
CC(=O)Nc1ccc(NC(=O)C(C)N(C)CC(=O)Nc2ccccc2Br)cc1 (stereo not drawn) | 33* | 9 | -9 | 5 | -2 | -9
SMILES | CAL PDZ FP-1 | SR-BI DiI-HDL act | SR-BI DiI inh | miR-122 sensor | CAL PDZ FP-2 | ARNT-TACC3 inh
COc1ccc(-c2nn(-c3ccccc3)cc2/C=C/C(=O)OCC(=O)Nc2ccc(C#N)cc2)cc1 | -2 | -87 | 87* | -7 | -2 | -3
COc1cc(/C=N/NC(=O)c2cccc(N3CCCC3=O)c2)ccc1O | -1 | -59 | 59 | / | 0 | 1
CCCCCn1c(N)c(-c2nc3ccccc3s2)c2c([N+](=O)[O-])nn(C)c(=O)c21 | / | -84 | 84* | 4 | -3 | /
C[C@@H]1CCCCO[C@@H](CN(C)Cc2ccncc2)[C@@H](C)CN([C@H](C)CO)C(=O)c2cc(NC(=O)c3ccncc3)ccc2O1 | / | / | / | -4[16.7 µM] | / | -6
CC1CCN(CCCNC(=O)c2ccc3c(=O)n(Cc4ccc(Cl)cc4)c(=S)[nH]c3c2)CC1 | -1 | -2 | 2 | -4 | 66* | 4
O=C(/C=C/c1cccc([N+](=O)[O-])c1)NCCSCc1cccc(Cl)c1 | 52* | 2 | -2 | -11 | 0 | -11
CC(C)Nc1nc(NC(C)C)nc(N(C)N)n1 | -2 | 23 | -23 | -16 | -2 | 59*
COc1cc(C)c(S(=O)(=O)Nc2ccccc2F)cc1C | -1 | 9 | -9 | 123* | 0 | -39
CN(C)CCNc1nc(S(=O)(=O)c2ccccc2)c(Cl)s1 | 83* | 14 | -14 | / | -1 | 22
Cc1ccc(NC(=O)/C(C#N)=N/Nc2ccc(C(=O)O)cc2)c(C)c1 | -1 | 27 | -27 | 1 | -2 | 24
CC(C)CC#Cc1ccc2c(c1)O[C@H](CN(C)C(=O)c1cnccn1)[C@H](C)CN([C@H](C)CO)S2(=O)=O | / | / | / | -39[16.7 µM] | / | 3
CCC(=O)N1CCc2cc(Br)cc(S(=O)(=O)N3CCCCC3CC)c21 (stereo not drawn) | 74* | -2 | 2 | 6 | -1 | /
Cc1nonc1NC(=O)CSc1nnc(-c2ccoc2C)n1CC(C)C | 177* | 9 | -9 | 5 | / | -7
Fc1cccc(-c2cc3nc(-c4ccccc4)cc(N4CCC5(CC4)OCCO5)n3n2)c1 | 0 | -26 | 26 | 0 | -1 | -23
O=C(N/N=C\c1cc(Br)ccc1O)c1ccc(S(=O)(=O)N2CCCCC2)cc1 | 4 | -137 | 137* | / | 1 | -6
O=C(O)c1cc(NC(=O)c2ccccc2F)cc(NC(=O)c2ccccc2F)c1 | 3 | 7 | -7 | 0 | -4 | 1
CO[C@@H]1CN(C)C(=O)c2ccc(NC(=O)c3nc4ccccc4s3)cc2OC[C@@H](C)NC[C@H]1C | / | / | / | / | / | 3
O=C(Nc1nnc(C2=COCCO2)o1)C1CCCCC1 | 3 | 24 | -24 | -4 | -1 | 50*
Nc1nonc1-n1nnc(C(=O)N/N=C/c2cc(Br)ccc2O)c1CNc1ccccc1 | -4 | -48 | 48 | 35 | -1 | -51
CCOC(=O)C1CCN(C(=O)CN(c2ccc3c(c2)OCCO3)S(=O)(=O)c2ccccc2)CC1 | / | 8 | -8 | / | -1 | -1
CCC(C)(C(=O)NC1CCCCC1)N(C(=O)CC1NC(=O)NC1=O)c1c(C)n(C)n(-c2ccccc2)c1=O (stereo not drawn) | 34* | 8 | -8 | -5 | -2 | 3
CCN(CC)S(=O)(=O)c1cccc(C(=O)N/N=C/c2ccccc2OCC(=O)O)c1 | / | 1 | -1 | -4 | 0 | 4
